Assay results reported in ChEMBL document CHEMBL1828554, “3,5-dimethylisoxazoles act as acetyl-lysine-mimetic bromodomain ligands” (J Med Chem, 2011).

How the values were obtained:
[1] = molecular target: Bromodomain-containing protein 3 (Homo sapiens) (UniProt Q15059); assay: Binding affinity to second bromodomain of BRD3 assessed as change in melting temperature at 100 uM by differential scanning fluorimetry
Summary of the method: (§1)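 Thermal shift by differential scanning fluorimetry on a real-time PCR instrument. Bromodomain protein at 2 μM, compound at 100 μM, in 10 mM HEPES pH 7.5, 500 mM NaCl with SyproOrange dye diluted 1:1000. The observed melting temperature shift was measured in duplicate, and the average was reported.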

CREB-binding protein [2] = molecular target: T1, CREB-binding protein (Homo sapiens, UniProt Q92793); assay: Binding affinity to CREBBP assessed as change in melting temperature at 100 uM by differential scanning fluorimetry; summary of the method: as §1
[3] = molecular target: T2, Bromodomain-containing protein 2 (Homo sapiens, UniProt P25440); assay: Binding affinity to first bromodomain of BRD2 assessed as change in melting temperature at 100 uM by differential scanning fluorimetry; summary of the method: as §1
Target sequence in this assay (P25440 whole entry, looked up): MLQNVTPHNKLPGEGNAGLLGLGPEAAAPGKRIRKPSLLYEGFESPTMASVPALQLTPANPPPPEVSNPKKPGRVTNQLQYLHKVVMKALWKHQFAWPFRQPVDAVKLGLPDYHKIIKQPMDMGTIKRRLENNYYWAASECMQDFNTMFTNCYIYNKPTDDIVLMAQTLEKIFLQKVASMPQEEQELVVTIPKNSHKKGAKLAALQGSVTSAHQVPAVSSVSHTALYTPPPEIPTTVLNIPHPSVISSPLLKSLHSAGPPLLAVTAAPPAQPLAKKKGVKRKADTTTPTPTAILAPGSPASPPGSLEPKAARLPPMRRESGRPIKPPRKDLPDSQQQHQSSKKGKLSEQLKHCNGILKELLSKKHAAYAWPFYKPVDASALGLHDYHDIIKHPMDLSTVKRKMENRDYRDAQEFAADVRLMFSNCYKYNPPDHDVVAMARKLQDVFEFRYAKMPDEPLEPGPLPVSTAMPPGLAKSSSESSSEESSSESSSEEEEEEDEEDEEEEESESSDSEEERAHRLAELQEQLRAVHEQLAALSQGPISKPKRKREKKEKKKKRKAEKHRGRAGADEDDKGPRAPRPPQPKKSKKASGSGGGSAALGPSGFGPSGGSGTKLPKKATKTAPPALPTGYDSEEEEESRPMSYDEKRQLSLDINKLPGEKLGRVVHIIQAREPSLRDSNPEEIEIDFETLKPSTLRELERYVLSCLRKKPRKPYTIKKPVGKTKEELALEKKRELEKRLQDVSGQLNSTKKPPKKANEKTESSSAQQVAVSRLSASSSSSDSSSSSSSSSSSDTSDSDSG

[4] = molecular target: T3, Bromodomain-containing protein 4 (Homo sapiens, UniProt O60885); assay: Displacement of H4Ac4 peptide from first bromodomain of human BRD4 by peptide displacement assay
Summary of the method: (§2)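 AlphaScreen displacement of a biotinylated tetra-acetylated H4 peptide (SGRGK(Ac)GGK(Ac)GLGK(Ac)GGAK(Ac)RHRK(Biotin)) from the bromodomain. Run in duplicate on one plate.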

[5] = molecular target: T4, Bromodomain adjacent to zinc finger domain protein 2B (Homo sapiens, UniProt Q9UIF8); assay: Binding affinity to BAZ2B assessed as change in melting temperature at 100 uM by differential scanning fluorimetry; summary of the method: as §1
[6] = molecular target: Bromodomain testis-specific protein (Homo sapiens) (UniProt Q58F21); assay: Binding affinity to BRDT assessed as change in melting temperature at 100 uM by differential scanning fluorimetry; summary of the method: as §1
CREB-binding protein [7] = molecular target: T1, CREB-binding protein; assay: Displacement of H3K56Ac from human CREBBP by peptide displacement assay
[8] = molecular target: T2, Bromodomain-containing protein 2; assay: Displacement of H4Ac4 peptide from first bromodomain of human BRD2 by peptide displacement assay; summary of the method: as §2
Target sequence in this assay (P25440 whole entry): as the sequence (P25440 whole entry, looked up) above

[9] = molecular target: T2, Bromodomain-containing protein 2; assay: Binding affinity to second bromodomain of BRD2 assessed as change in melting temperature at 100 uM by differential scanning fluorimetry; summary of the method: as §1
Target sequence in this assay (P25440 whole entry, looked up): as above

[10] = Binding affinity to LOC93349 assessed as change in melting temperature at 100 uM by differential scanning fluorimetry; summary of the method: as §1
[11] = molecular target: Bromodomain-containing protein 3 (Homo sapiens) (UniProt Q15059); assay: Binding affinity to first bromodomain of BRD3 assessed as change in melting temperature at 100 uM by differential scanning fluorimetry; summary of the method: as §1
[12] = molecular target: T3, Bromodomain-containing protein 4; assay: Binding affinity to second bromodomain of BRD4 assessed as change in melting temperature at 100 uM by differential scanning fluorimetry; summary of the method: as §1
[13] = molecular target: Protein polybromo-1 (Homo sapiens) (UniProt Q86U86); assay: Binding affinity to PB1 assessed as change in melting temperature at 100 uM by differential scanning fluorimetry; summary of the method: as §1
[14] = molecular target: T3, Bromodomain-containing protein 4; assay: Binding affinity to first bromodomain of BRD4 assessed as change in melting temperature at 100 uM by differential scanning fluorimetry; summary of the method: as §1
[15] = molecular target: Histone acetyltransferase KAT2B (Homo sapiens) (UniProt Q92831); assay: Binding affinity to PCAF assessed as change in melting temperature at 100 uM by differential scanning fluorimetry; summary of the method: as §1
[16] = molecular target: T4, Bromodomain adjacent to zinc finger domain protein 2B; assay: Inhibition of BAZ2B
CREB-binding protein [17] = molecular target: T1, CREB-binding protein; assay: Inhibition of CREBBP
Summary of the method: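 AlphaScreen peptide-displacement assay with the CREBBP bromodomain, using a biotinylated H3K56Ac histone peptide as the displaced ligand. Each concentration was run in duplicate on the same plate. IC50 was obtained by sigmoidal curve fitting of the duplicate data and reported with 95% confidence intervals, taken from a single assay.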

Histone acetyltransferase KAT2B (Homo sapiens), sequence (Q92831 whole entry, looked up, the tested form may be a part): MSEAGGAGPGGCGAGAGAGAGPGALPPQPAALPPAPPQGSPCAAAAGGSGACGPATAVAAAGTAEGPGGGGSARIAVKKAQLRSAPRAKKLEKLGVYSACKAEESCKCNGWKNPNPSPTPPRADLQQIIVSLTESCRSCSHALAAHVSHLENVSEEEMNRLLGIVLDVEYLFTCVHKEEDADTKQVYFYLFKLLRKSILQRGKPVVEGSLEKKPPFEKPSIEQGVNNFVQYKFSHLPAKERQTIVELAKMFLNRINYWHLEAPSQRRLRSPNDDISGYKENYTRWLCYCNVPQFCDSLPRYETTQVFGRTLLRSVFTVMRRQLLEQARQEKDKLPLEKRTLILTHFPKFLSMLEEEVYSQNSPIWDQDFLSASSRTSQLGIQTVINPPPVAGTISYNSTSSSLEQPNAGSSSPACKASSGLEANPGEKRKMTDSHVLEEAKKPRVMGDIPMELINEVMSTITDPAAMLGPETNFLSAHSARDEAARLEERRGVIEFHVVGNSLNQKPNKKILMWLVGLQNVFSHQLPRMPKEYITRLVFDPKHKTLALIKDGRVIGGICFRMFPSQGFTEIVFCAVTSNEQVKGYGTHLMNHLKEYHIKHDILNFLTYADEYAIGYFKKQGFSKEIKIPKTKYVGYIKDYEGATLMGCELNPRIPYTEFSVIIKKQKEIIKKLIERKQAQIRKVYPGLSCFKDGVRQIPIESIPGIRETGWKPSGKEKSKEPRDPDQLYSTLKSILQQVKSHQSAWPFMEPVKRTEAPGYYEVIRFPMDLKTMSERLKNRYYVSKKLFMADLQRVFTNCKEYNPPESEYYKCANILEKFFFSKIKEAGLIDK
T4 sequence (Q9UIF8 whole entry, the tested form may be a part): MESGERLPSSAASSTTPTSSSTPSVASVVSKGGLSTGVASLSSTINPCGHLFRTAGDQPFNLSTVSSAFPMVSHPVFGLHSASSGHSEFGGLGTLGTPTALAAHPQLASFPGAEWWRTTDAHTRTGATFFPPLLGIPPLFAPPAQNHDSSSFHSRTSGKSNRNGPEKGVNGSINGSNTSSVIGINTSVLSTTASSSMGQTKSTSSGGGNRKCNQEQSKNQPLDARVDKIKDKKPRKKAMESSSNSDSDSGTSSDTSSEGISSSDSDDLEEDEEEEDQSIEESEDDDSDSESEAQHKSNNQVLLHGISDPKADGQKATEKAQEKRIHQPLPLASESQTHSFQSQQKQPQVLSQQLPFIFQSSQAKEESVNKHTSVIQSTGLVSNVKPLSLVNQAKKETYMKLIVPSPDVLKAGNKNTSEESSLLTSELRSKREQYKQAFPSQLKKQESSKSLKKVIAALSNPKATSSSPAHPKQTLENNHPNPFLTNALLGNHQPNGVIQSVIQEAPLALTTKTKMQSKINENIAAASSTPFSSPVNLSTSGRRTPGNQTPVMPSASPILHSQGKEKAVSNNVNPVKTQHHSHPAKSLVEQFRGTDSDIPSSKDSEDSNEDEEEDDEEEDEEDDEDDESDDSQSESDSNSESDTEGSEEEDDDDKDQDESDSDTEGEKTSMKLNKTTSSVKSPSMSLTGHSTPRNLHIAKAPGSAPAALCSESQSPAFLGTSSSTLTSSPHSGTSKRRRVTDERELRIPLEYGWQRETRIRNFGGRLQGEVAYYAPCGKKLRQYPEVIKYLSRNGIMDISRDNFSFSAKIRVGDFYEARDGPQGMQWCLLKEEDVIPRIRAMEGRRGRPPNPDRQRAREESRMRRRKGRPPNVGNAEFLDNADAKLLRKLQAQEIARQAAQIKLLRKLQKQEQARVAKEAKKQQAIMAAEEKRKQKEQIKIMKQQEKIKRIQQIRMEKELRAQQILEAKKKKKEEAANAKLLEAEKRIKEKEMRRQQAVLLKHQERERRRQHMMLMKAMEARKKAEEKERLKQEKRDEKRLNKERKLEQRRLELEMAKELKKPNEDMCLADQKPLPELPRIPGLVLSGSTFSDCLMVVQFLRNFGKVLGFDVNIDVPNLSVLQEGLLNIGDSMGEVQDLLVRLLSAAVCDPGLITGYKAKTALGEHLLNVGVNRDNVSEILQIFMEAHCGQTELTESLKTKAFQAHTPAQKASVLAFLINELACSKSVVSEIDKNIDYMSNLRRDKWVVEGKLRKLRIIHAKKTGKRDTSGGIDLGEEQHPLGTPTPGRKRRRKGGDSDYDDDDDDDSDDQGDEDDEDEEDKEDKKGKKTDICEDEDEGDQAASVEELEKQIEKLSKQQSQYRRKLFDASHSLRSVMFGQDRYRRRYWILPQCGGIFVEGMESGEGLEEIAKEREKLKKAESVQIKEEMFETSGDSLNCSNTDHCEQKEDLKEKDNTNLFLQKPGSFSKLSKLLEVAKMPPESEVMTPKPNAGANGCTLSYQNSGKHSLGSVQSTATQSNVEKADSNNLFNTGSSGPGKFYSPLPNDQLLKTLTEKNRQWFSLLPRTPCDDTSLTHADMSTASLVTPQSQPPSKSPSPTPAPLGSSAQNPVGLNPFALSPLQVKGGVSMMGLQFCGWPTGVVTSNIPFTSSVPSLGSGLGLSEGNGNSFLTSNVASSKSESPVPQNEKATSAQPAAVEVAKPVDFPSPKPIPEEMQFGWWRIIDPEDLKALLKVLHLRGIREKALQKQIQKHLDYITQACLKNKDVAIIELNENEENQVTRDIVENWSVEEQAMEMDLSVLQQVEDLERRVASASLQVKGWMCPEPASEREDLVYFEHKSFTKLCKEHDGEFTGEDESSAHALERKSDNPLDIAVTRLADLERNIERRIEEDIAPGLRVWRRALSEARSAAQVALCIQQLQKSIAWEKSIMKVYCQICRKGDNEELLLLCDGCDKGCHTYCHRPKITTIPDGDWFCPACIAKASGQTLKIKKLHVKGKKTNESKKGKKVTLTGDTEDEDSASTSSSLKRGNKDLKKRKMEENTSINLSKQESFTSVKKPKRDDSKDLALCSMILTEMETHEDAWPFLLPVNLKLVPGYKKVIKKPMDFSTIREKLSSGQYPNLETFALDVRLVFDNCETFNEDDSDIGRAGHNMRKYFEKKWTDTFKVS

| ΔTm [1] [°C] | ΔTm (CREB-binding protein [2]) [°C] | ΔTm [3] [°C] | IC50 [4] [µM] | ΔTm [5] [°C] | ΔTm [6] [°C] | IC50 (CREB-binding protein [7]) [µM] | IC50 [8] [µM] | ΔTm [9] [°C] | ΔTm [10] [°C] | ΔTm [11] [°C] | ΔTm [12] [°C] | ΔTm [13] [°C] | ΔTm [14] [°C] | ΔTm [15] [°C] | IC50 [16] [µM] | IC50 (CREB-binding protein [17]) [µM] | Structure (SMILES) |
| --- | --- | --- | --- | --- | --- | --- | --- | --- | --- | --- | --- | --- | --- | --- | --- | --- | --- |
| 6.5 | 1.5 | 3.3 | 9.7 | 0.2 | 1.6 | 45.4 | 4.2 | 5.6 | -0.8 | 5.3 | 6.3 | 0.2 | 5.4 | 0 | – | – | Cc1noc(C)c1-c1cccc(C(C)O)c1 (racemic) |
| 6 | 3.4 | 3.2 | 7.5 | – | – | 12.9 | 2.3 | 5.3 | -1 | 4.8 | 6.5 | -0.3 | 5.1 | – | – | – | CCOc1cc(C(C)=O)cc(-c2c(C)noc2C)c1 |
| 6.8 | 3.8 | 5.4 | – | – | 3.2 | 3.4 | – | 6.2 | -0.2 | 7.2 | – | 0.7 | 8 | – | – | – | Cc1noc(C)c1-c1ccc2c(c1)CN(C)C(=O)N2 |
| 2.9 | 1.2 | 1.3 | 24.6 | – | -0.2 | 55.7 | 6 | 2.6 | -0.9 | 2 | 1.9 | -0.3 | 2.1 | – | – | – | CC(=O)c1cccc(-c2c(C)noc2C)c1 |
| – | – | – | – | – | – | – | – | – | – | – | – | – | – | – | 34000 | 2300 | CN1CCCC1=O [METHYLPYRROLIDONE] |
| 4.2 | 0.7 | 1.3 | 23.2 | – | -0.4 | 86.9 | 7.4 | 3.7 | -0.9 | 2.7 | 4 | -0.2 | 2.8 | – | – | – | CCOc1cccc(-c2c(C)noc2C)c1 |
| 8.9 | 4 | 6.1 | 4.8 | – | 3.5 | 28.1 | 1.6 | 8.3 | -0.9 | 8.5 | 8 | 0 | 8.5 | – | – | – | CCOc1cc(-c2c(C)noc2C)cc(C(C)O)c1 (racemic) |
| 2.6 | 2.9 | 1.1 | 51.2 | -0.1 | -0.8 | 32.2 | 28.2 | 2.5 | -1.2 | 2.2 | 2.2 | -0.1 | 2.3 | -0.5 | – | – | CCOc1cc(C(=O)O)cc(-c2c(C)noc2C)c1 |
| 3.8 | -0.2 | 2.3 | 7.7 | – | 1.1 | 49.4 | 3.3 | 3.3 | -0.2 | 3.6 | 3.8 | -0.1 | 3.7 | – | – | – | CCOC(=O)c1cc(OCC)cc(-c2c(C)noc2C)c1 |

| Structure (SMILES) | ΔTm [1] [°C] | ΔTm (CREB-binding protein [2]) [°C] | ΔTm [3] [°C] | IC50 [4] [µM] | ΔTm [5] [°C] | ΔTm [6] [°C] | IC50 (CREB-binding protein [7]) [µM] | IC50 [8] [µM] | ΔTm [9] [°C] | ΔTm [10] [°C] | ΔTm [11] [°C] | ΔTm [12] [°C] | ΔTm [13] [°C] | ΔTm [14] [°C] | ΔTm [15] [°C] | IC50 [16] [µM] | IC50 (CREB-binding protein [17]) [µM] |
| --- | --- | --- | --- | --- | --- | --- | --- | --- | --- | --- | --- | --- | --- | --- | --- | --- | --- |
| Cc1noc(C)c1-c1ccccc1 | 1.9 | 0.6 | 0.9 | 84.2 | -0.1 | 0 | > 200 | 34.3 | 2.1 | -0.6 | 1.6 | 2.6 | 0 | 2 | -0.8 | – | – |
